Data set [1] addresses T1, GABA-A receptor; GABA-A site (alpha1/beta2 interface) (Homo sapiens, UniProt P14867+P47870).
T1 sequence (P14867 whole entry): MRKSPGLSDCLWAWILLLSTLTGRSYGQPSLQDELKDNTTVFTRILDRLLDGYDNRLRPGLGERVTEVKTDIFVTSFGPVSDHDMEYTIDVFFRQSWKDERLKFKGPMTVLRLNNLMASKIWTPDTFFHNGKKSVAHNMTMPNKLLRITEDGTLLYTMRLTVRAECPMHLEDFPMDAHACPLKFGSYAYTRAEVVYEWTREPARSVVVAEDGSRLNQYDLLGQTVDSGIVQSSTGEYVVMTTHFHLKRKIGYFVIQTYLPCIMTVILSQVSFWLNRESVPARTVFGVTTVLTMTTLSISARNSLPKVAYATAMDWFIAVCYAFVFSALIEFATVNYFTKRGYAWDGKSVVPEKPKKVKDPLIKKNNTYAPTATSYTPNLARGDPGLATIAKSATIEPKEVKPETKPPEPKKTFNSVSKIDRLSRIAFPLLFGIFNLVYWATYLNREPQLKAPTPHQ
T1 sequence (P47870 whole entry): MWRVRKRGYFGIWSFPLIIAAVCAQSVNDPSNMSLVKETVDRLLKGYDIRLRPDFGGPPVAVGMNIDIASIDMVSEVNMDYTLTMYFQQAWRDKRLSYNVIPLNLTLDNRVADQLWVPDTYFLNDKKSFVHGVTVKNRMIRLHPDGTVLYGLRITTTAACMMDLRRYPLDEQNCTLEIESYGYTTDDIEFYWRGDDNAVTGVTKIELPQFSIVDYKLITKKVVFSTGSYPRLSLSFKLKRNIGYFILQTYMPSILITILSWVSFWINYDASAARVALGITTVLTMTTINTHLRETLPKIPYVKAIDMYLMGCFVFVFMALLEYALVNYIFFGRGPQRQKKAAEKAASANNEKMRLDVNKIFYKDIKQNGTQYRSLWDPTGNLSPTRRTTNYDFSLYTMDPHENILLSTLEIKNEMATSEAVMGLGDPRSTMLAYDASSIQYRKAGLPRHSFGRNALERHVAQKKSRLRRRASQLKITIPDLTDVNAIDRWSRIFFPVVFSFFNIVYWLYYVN
In words: Modulation of GABA Aalpha1beta2 receptor expressed in Xenopus laevis oocytes assessed as potentiation of GABA-induced chloride current at holding potential -70 mV by two-microelectrode voltage clamp technique. Format: cell-based, Oocyte. The essentials: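 Stage V–VI Xenopus oocytes, defolliculated with 2 mg/mL collagenase, injected with α(1, 2, 3 or 5) and β2 cRNAs mixed 1:1, then kept at 18 °C in ND96 (pH 7.4). Enhancement = I(GABA+compound)/IGABA − 1. Curves were Hill-fitted for EC50. Bath DMSO was at most 0.3%, matched in controls.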

Data set [2] in a line: Octanol-water partition coefficient, log P of the compound. It is filed as physicochemical.
Data set [3] deals with T2, GABA-A receptor; GABA-A site (alpha1/beta2 interface) (Homo sapiens) (UniProt P14867+P47870). In words: Modulation of GABA Aalpha1beta2 receptor expressed in Xenopus laevis oocytes assessed as potentiation of GABA-induced chloride current at holding potential -70 mV by two-microelectrode voltage clamp technique relative to GABA. The conditions noted are these: Oocyte. It is filed as cell-based. The essentials: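 Oocytes were injected with α1, α2, α3 or α5 plus β2 cRNA at a 1:1 ratio and stored at 18 °C in ND96, pH 7.4. Enhancement was (I(GABA+compound)/IGABA)−1, and concentration-response data were Hill-fitted for EC50 and nH. Matched DMSO was ≤0.3%.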

Data set [4] addresses T2, GABA-A receptor; GABA-A site (alpha1/beta2 interface) (Homo sapiens). The experiment in a line: Modulation of GABA Aalpha1beta2 receptor expressed in Xenopus laevis oocytes assessed as potentiation of GABA-induced chloride current at holding potential -70 mV at 30 uM by two-microelectrode voltage clamp technique relative to GABA. Format: cell-based. Conditions: Oocyte. The essentials: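 Single-concentration screen at 30 μM on α1β2 receptors (cRNA 1:1) in Xenopus oocytes. Enhancement was (I(GABA+compound)/IGABA)−1. DMSO was matched in control and test solutions, maximum 0.3% in the bath.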

For `C=CCc1cc(-c2ccc(O)c(CC=C)c2)ccc1O`, in data set [1], the EC50 was 23.7 µM. Further, the logP in data set [2] (read-out: logP) is 5.16. In addition, the Smax in data set [3] was determined as 110%. The Activity in data set [4] worked out at 73%.
On to `C=CCc1ccc(OCC)c(-c2ccc(OCC)c(CC=C)c2)c1`, for which the logP in data set [2] (read-out: logP) came to 6.37. The Activity in data set [4] came out at 14%.
On to `C=CCc1ccc(OC)c(-c2ccc(OC)c(CC=C)c2)c1`, for which, in data set [1], the 50% effective concentration (EC50) worked out at 42.1 µM. Further, the logP in data set [2] (read-out: logP) was 5.69. The Smax in data set [3] was found to be 368%. Moreover, in data set [4], the Activity turned out to be 110%.
As to `CCCCC=CCc1ccc(O)c(-c2ccc(OC)c(CC=CCCCC)c2)c1` (mixture of isomers), the EC50 in data set [1] came to 2 µM. Moreover, the logP in data set [2] (read-out: logP) amounted to 8.36. The Activity in data set [4] was -2%.
Take `C=CCc1ccc(O)c(-c2ccc(OC)c(/C=C\C)c2)c1`: the EC50 in data set [1] was 19.7 µM. For the same compound, in data set [2] (read-out: logP), the logP was determined as 5.45. Besides, the Smax in data set [3] stood at 1000%. Besides, in data set [4], the Activity is 605%.
In the same order, the values of `C=CCc1ccc(OC2CC2)c(-c2ccc(OCCC)c(CC=C)c2)c1` are 22 µM, 6.38, 608% and 339%.
In the same order, the values of `C=CCc1cc(-c2cc(CC(C)Br)ccc2O)ccc1OC` (stereo unspecified) are 8.4 µM, 5.99, 1340% and 1230%.
As to `C=CCc1ccc(OCCCCC)c(-c2ccc(O)c(CC=C)c2)c1`, in data set [2] (read-out: logP), the logP was 7.27. Besides, the Activity in data set [4] came to 13%.
On to `COc1ccc(-c2cc(CC(C)O)ccc2O)cc1CC(C)O` (stereo unspecified), for which the EC50 in data set [1] turned out to be 34.2 µM. The lipophilicity (logP) in data set [2] (read-out: logP) stood at 3.64. Besides, the Smax in data set [3] turned out to be 161%. Further, the Activity in data set [4] worked out at 68%.
In the same order, the values of `C=CCc1cc(NCC)c(O)c(-c2ccc(OC)c(CC=C)c2)c1` are 7.7 µM, 5.45, 2290% and 2140%.
With `C=CCc1ccc(OCCC)c(-c2ccc(OCCC)c(CC=C)c2)c1`, the lipophilicity (logP) in data set [2] (read-out: logP) amounted to 7.6. Besides, the Activity in data set [4] came to 22%.
Consider `C=CCc1ccc(OCC)c(-c2ccc(O)c(CC=C)c2)c1`, for which the EC50 in data set [1] was found to be 14.3 µM. The lipophilicity (logP) in data set [2] (read-out: logP) was 5.77. The Smax in data set [3] amounted to 1400%. For the same compound, in data set [4], the Activity was 1080%.
Take `C=CCc1cc(NC)c(O)c(-c2ccc(OC)c(CC=C)c2)c1`: the concentration giving a half-maximal response (EC50) in data set [1] turned out to be 9.3 µM. In addition, in data set [2] (read-out: logP), the logP came out at 5.11. The Smax in data set [3] is 2030%. Also, the Activity in data set [4] amounted to 1840%.
In the same order, the values of `C=CCc1cc(N)c(O)c(-c2ccc(OC)c(CC=C)c2)c1` are 12.4 µM, 4.79, 2710% and 2180%.
For `COc1ccc(-c2cc(CC(O)CO)ccc2O)cc1CC(O)CO` (stereo unspecified), the log partition coefficient (logP) in data set [2] (read-out: logP) stood at 1.57. Moreover, in data set [4], the Activity stood at 4%.
Take `C=CCc1ccc(O)c(-c2ccc(OC)c(CC=C)c2)c1` [METHYLHONOKIOL]: the concentration giving a half-maximal response (EC50) in data set [1] came out at 27.2 µM. Moreover, in data set [2] (read-out: logP), the lipophilicity (logP) came out at 5.43. Moreover, in data set [3], the Smax worked out at 1530%. Besides, the Activity in data set [4] was found to be 822%.
The corresponding values for `C=CCc1ccc(O)c(-c2cc(CC=C)ccc2OC)c1` are 54.3 µM, 5.43, 2800% and 687%.
Consider `C=CCc1ccc(O)c(-c2ccc(OCCCCC)c(CC=C)c2)c1`, for which, in data set [2] (read-out: logP), the lipophilicity (logP) worked out at 7.27. In data set [4], the Activity is 28%.
Take `COc1ccc(-c2cc(CCO)ccc2O)cc1CCO`: in data set [1], the EC50 turned out to be 105 µM. Also, in data set [2] (read-out: logP), the log partition coefficient (logP) is 2.72. The Smax in data set [3] came out at 177%. The Activity in data set [4] is 15%.
The corresponding values for `C=CCc1cc(-c2ccc(OC)c(CC=C)c2)c(O)c([N+](=O)[O-])c1` are 25 µM, 5.4, 227% and 120%.
On to `C=CCc1cc(-c2ccc(OC)c(CC=C)c2)c(O)c(N(CC)CC)c1`, for which the log partition coefficient (logP) in data set [2] (read-out: logP) came to 6.06. In addition, the Activity in data set [4] amounted to 7%.
Regarding `C=CCc1cc(-c2ccc(OC)c(CC=C)c2)c(O)c(N(C)C)c1`, the EC50 in data set [1] is 18.5 µM. Also, the lipophilicity (logP) in data set [2] (read-out: logP) was 5.38. Also, the Smax in data set [3] was found to be 326%. The Activity in data set [4] is 215%.
The compound `C=CCc1ccc(OCCCCC)c(-c2ccc(OCCCCC)c(CC=C)c2)c1` came in with a log partition coefficient (logP) in data set [2] of 9.37. Further, the Activity in data set [4] was 1%.
As for `C=CCc1ccc(O)c(-c2ccc(OC)c(CC(C)Br)c2)c1` (stereo unspecified), the half-maximal effective concentration (EC50) in data set [1] came out at 16.9 µM. Further, the lipophilicity (logP) in data set [2] (read-out: logP) was determined as 5.99. Further, the Smax in data set [3] stood at 952%. Also, in data set [4], the Activity was 589%.
For the compound `CCCc1ccc(O)c(-c2ccc(OC)c(CCC)c2)c1`, the EC50 in data set [1] was 12.7 µM. In addition, in data set [2] (read-out: logP), the lipophilicity (logP) amounted to 6.01. Moreover, the Smax in data set [3] was 1440%. Also, the Activity in data set [4] stood at 1060%.
In the same order, the values of `C=CCc1ccc(OCCC)c(-c2ccc(O)c(CC=C)c2)c1` are 14.8 µM, 6.38, 145% and 93%.
In the same order, the values of `C=CCc1ccc(O)c(-c2ccc(OCC)c(CC=C)c2)c1` are 59.9 µM, 5.77, 865% and 345%.
On to `C=CCc1ccc(O)c(-c2cc(CC=C)ccc2O)c1` [MAGNOLOL], for which the EC50 in data set [1] stood at 36.8 µM. For the same compound, in data set [2] (read-out: logP), the lipophilicity (logP) amounted to 5.16. Moreover, in data set [3], the Smax was determined as 963%. Also, in data set [4], the Activity turned out to be 357%.
For `C=CCc1cccc(-c2cccc(CC=C)c2O)c1O`, the half-maximal effective concentration (EC50) in data set [1] amounted to 35.2 µM. Moreover, in data set [2] (read-out: logP), the log partition coefficient (logP) is 5.09. Besides, the Smax in data set [3] was found to be 148%. Moreover, the Activity in data set [4] is 53%.

By EC50 is commonly meant the concentration at which the effect is half-maximal. By logP is commonly meant a log measure of how a compound divides between an organic and an aqueous phase.

These data come from ChEMBL document CHEMBL1811845, “Modulation of GABAA-receptors by honokiol and derivatives: subtype selectivity and structure-activity relationship” (J Med Chem, 2011).
